According to ChEMBL document CHEMBL1145979, “Synthetic analogues of the bacterial signal (quorum sensing) molecule N-(3-oxododecanoyl)-L-homoserine lactone as immune modulators” (J Med Chem, 2003):

How the values were obtained:
Mus musculus [1] = organism: Mus musculus; assay: Inhibition of murine splenocyte proliferation; Not active; format: functional
How it was run: (§1)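 Spleens from 8-week-old female BALB/c mice were made into single-cell suspensions and the red cells lysed (Tris/NH4Cl, pH 7.2). Cultured at 100 000 cells per well in complete T-cell medium with ConA 1 μg/mL and doubling-down dilutions of compound from 1 mM to 0.1 μM, 48 h at 37 °C, 5% CO2. Then 0.25 μCi [³H]-thymidine was added for 24 h and uptake counted; IC50 derived.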

Mus musculus [2] = organism: Mus musculus; assay: Inhibition of murine splenocyte proliferation; format: functional; how it was run: as §1

**Q.** For CCCCCCCCCC(=O)CC(N)=O, which IC50 (Mus musculus [1]) is on record?
**A.** The IC50 was “Not Active”.

**Q.** For CCCCCCCCC(=O)CC(=O)N[C@H]1CCOC1=O, which IC50 (Mus musculus [2]) is on record?
**A.** The IC50 was 8.9 µM.

**Q.** For O=C(O)CCCCCCCCCCC(=O)CC(=O)N[C@H]1CCOC1=O, which IC50 (Mus musculus [1]) is on record?
**A.** Its IC50 is “Not Active”.

**Q.** CCCCCCCCCC(=O)CC(=O)N[C@@H](CCO)C(=O)OC was tested. Which IC50 (Mus musculus [2]) did it give?
**A.** Its IC50 is 53 µM.

**Q.** C=CCCCCCCCCC(=O)CC(=O)N[C@H]1CCOC1=O was tested. Which IC50 (Mus musculus [2]) did it give?
**A.** Its IC50 is 7 µM.

**Q.** CCCCCC(=O)CC(=O)N[C@H]1CCOC1=O was tested. Which IC50 (Mus musculus [2]) did it give?
**A.** Its IC50 is 400 µM.

**Q.** With CCCCCCCC(=O)CC(=O)N[C@H]1CCOC1=O as the compound, how does the IC50 (Mus musculus [2]) read?
**A.** Its IC50 is 21 µM.

**Q.** CCCCCCCCCCCC(=O)CC(=O)N[C@H]1CCOC1=O was tested. Which IC50 (Mus musculus [2]) did it give?
**A.** The IC50 was 6.3 µM.

**Q.** For CCCCCCCCCC(=O)CC(=O)N[C@H]1CCOC1=O, which IC50 (Mus musculus [2]) is on record?
**A.** The IC50 was 4 µM.

**Q.** Which IC50 (Mus musculus [2]) does the source give for CCCCCC(C)CCC(=O)CC(=O)N[C@H]1CCOC1=O (some centres undefined) here?
**A.** Its IC50 is 5 µM.

**Q.** For O=C(CCCCCCCCCCBr)CC(=O)N[C@H]1CCOC1=O, which IC50 (Mus musculus [2]) is on record?
**A.** Its IC50 is 3 µM.

**Q.** How did the IC50 (Mus musculus [2]) turn out when CCCCCCCCCC(O)CC(=O)N[C@H]1CCOC1=O (some centres undefined) was run?
**A.** Its IC50 is 12.5 µM.

**Q.** For CCCCCCCCCCCC(O)CC(=O)N[C@H]1CCOC1=O (some centres undefined), which IC50 (Mus musculus [2]) is on record?
**A.** The IC50 was 7 µM.

**Q.** CCCCCCCCCCCC(=O)N[C@H]1CCOC1=O was tested. Which IC50 (Mus musculus [2]) did it give?
**A.** Its IC50 is 52 µM.

**Q.** COC(=O)CCCCCCCCCC(=O)CC(=O)N[C@H]1CCOC1=O was tested. Which IC50 (Mus musculus [2]) did it give?
**A.** The IC50 was 60 µM.

**Q.** Which IC50 (Mus musculus [2]) does the source give for O=C(CCCCCCCCCBr)CC(=O)N[C@H]1CCOC1=O here?
**A.** The IC50 was 6 µM.

**Q.** Which IC50 (Mus musculus [2]) does the source give for CCCCCCCCCCC(=O)CC(=O)N[C@H]1CCOC1=O here?
**A.** Its IC50 is 4.3 µM.

**Q.** For CCCCCCCCCC(=O)N[C@H]1CCOC1=O, which IC50 (Mus musculus [2]) is on record?
**A.** Its IC50 is 33 µM.

**Q.** Which IC50 (Mus musculus [2]) does the source give for CCCCCCCCCC(=O)CC(=O)NC1CCSC1=O (centres undefined) here?
**A.** Its IC50 is 150 µM.

**Q.** How did the IC50 (Mus musculus [2]) turn out when O=C(CCCCCCCCCO)CC(=O)N[C@H]1CCOC1=O was run?
**A.** Its IC50 is 8 µM.

**Q.** Which IC50 (Mus musculus [2]) does the source give for CCC/C=C/CCCCCCC(=O)CC(=O)N[C@H]1CCOC1=O here?
**A.** The IC50 was 15 µM.

**Q.** With CCCCCC/C=C\CCCC(=O)CC(=O)N[C@H]1CCOC1=O as the compound, how does the IC50 (Mus musculus [2]) read?
**A.** Its IC50 is 17 µM.

**Q.** For C=CCCCCCCCCCC(=O)CC(=O)N[C@H]1CCOC1=O, which IC50 (Mus musculus [2]) is on record?
**A.** Its IC50 is 10 µM.

**Q.** With CCCCCCCCCCC(=O)N[C@H]1CCOC1=O as the compound, how does the IC50 (Mus musculus [2]) read?
**A.** Its IC50 is 90 µM.
